ChEMBL document CHEMBL5532647, “Design, synthesis, ADME and biological evaluation of benzylpiperidine and benzylpiperazine derivatives as novel reversible monoacylglycerol lipase (MAGL) inhibitors” (Eur J Med Chem, 2024)
The source made the active and inactive calls. The calls are words filed in the database; no cut-off is given here.

Assays:
[1] = molecular target: T1, Monoglyceride lipase (Homo sapiens) (UniProt Q99685); assay: Reversible inhibition of human recombinant MAGL using 4-nitrophenylacetate as substrate preincubated with compound for 60 mins followed by substrate addition and measured after 30 mins by microplate reader analysis; settings: time 90.0 min
T1 sequence (whole entry): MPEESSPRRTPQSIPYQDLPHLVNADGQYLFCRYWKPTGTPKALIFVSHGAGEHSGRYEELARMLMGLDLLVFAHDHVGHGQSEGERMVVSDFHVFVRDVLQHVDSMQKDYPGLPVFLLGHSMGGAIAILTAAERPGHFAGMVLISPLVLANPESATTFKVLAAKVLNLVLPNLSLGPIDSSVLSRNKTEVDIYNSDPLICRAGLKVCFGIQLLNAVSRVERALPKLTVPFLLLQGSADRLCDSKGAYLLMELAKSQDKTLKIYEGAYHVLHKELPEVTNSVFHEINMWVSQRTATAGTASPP
How it was run: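 Human recombinant MAGL (11 ng/well) in Tris pH 7.2 buffer with EDTA and BSA, preincubated with compound for 0, 30 or 60 min at room temperature. Reaction then started with 4-NPA 500 μM (solution added). Absorbance at 405 nm after 30 min. IC50 from triplicates of two independent experiments.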

[2] = molecular target: T1, Monoglyceride lipase (Homo sapiens); assay: Reversible inhibition of human recombinant MAGL using 4-nitrophenylacetate as substrate at 320 nM incubated for 15 mins by microplate reader analysis
How it was run: (§1)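 Human recombinant MAGL (880 ng in Tris buffer, pH 7.2) incubated 60 min at room temperature with compound at 320 nM in the mixture, then diluted 40-fold in buffer. After 15 min, reaction started with 4-NPA 500 μM (stock added). Activity read at 405 nm after 30 min. Undiluted comparison run at 320 nM and 8 nM.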

[3] = molecular target: T1, Monoglyceride lipase (Homo sapiens); assay: Reversible inhibition of human recombinant MAGL using 4-nitrophenylacetate as substrate at 8 nM incubated for 15 mins by microplate reader analysis; how it was run: as §1
[4] = molecular target: T2, Fatty-acid amide hydrolase 1 (Homo sapiens) (UniProt O00519); assay: Inhibition of FAAH in human U-937 cells at 10 uM preincubated with compound for 15 mins followed by 2-OG addition and measured after 15 mins by scintillation liquid counter analysis; assay type: cell-based; settings: time 30.0 min
T2 sequence (whole entry): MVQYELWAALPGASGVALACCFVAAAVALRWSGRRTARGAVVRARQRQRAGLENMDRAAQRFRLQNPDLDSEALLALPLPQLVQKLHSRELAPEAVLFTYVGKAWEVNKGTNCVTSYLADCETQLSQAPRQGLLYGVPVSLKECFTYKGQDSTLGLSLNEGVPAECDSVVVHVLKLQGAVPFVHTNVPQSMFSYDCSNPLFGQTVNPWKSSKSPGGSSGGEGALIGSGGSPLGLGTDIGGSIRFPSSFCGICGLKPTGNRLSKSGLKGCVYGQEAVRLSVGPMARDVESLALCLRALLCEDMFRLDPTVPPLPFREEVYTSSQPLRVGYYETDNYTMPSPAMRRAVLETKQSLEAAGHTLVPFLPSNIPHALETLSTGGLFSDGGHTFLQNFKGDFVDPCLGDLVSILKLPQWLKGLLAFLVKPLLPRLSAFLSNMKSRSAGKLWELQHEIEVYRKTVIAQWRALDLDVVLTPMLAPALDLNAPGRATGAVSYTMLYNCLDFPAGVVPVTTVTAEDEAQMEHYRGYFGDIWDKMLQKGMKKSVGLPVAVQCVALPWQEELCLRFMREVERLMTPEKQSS

[5] = molecular target: Cannabinoid receptor 2 (Homo sapiens) (UniProt P34972); assay: Displacement of [3H]CP55940 from human CB2 receptor at 10 uM incubated for 90 mins
Chain of Cannabinoid receptor 2 (Homo sapiens) (P34972 whole entry): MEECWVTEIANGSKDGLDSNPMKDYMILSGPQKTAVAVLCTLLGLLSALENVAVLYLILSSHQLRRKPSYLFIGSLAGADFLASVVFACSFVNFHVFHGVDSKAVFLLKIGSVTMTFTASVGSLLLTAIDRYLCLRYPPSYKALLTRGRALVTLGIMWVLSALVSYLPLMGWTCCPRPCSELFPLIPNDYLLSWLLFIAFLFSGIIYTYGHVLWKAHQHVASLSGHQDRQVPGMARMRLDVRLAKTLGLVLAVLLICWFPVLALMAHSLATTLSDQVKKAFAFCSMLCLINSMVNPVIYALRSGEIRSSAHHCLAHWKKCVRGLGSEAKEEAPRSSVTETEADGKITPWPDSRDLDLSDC
How it was run: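 Membranes expressing hCB1 or hCB2 in 50 mM Tris-HCl buffer, pH 7.4, with 2.5 mM EDTA, 5 mM MgCl2 and 0.5% fatty acid-free BSA. Incubated with compound (10 μM screening) or vehicle plus 0.5 nM [3H]CP55,940 for 90 min at 30 °C. Non-specific binding defined with 10 μM […]. GF/B filtration, ice-cold buffer washes, radioactivity counted. Two independent experiments in triplicate.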

[6] = molecular target: T3, Monoacylglycerol lipase ABHD6 (Homo sapiens) (UniProt Q9BV23); assay: Inhibition of human ABHD6 transfected in HEK293 cells at 10 uM preincubated with compound for 30 mins followed by 2-OG addition and measured after 5 mins by liquid scintillation spectroscopy; assay type: cell-based; settings: time 35.0 min
T3 sequence (whole entry): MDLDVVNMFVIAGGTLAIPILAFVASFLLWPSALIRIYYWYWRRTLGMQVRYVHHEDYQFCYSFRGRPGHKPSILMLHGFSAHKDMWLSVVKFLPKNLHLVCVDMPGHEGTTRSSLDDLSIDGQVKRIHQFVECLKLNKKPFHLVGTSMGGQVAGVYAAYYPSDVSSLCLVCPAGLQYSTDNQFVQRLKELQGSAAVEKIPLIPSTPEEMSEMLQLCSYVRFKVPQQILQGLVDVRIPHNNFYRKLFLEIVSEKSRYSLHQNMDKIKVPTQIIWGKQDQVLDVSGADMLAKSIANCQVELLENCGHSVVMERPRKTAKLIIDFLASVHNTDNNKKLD
How it was run: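 Homogenates (40 μg) of HEK293 cells stably transfected with hABHD6 or hABHD12. Compound 10 μM preincubated 30 min at 37 °C, 500 rpm, in Tris/EDTA buffer with 0.1% fatty acid-free BSA, pH 7.6. Controls: WWL70 10 μM or THL 20 μM; DMSO vehicle. 2-OG 10 μM added for 5 min at 37 °C. Stopped with ice-cold CHCl3:MeOH; aqueous phase counted. No-enzyme blanks used; non-transfected HEK293 hydrolysis subtracted.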

[7] = molecular target: T4, Monoacylglycerol lipase ABHD6 (Mus musculus) (UniProt Q8R2Y0); assay: Inhibition of mouse brain ABHD6 at 10 uM incubated with compound for 25 mins by TAMRA-FP probe based SDS-PAGE analysis; assay type: tissue-based
T4 sequence (whole entry): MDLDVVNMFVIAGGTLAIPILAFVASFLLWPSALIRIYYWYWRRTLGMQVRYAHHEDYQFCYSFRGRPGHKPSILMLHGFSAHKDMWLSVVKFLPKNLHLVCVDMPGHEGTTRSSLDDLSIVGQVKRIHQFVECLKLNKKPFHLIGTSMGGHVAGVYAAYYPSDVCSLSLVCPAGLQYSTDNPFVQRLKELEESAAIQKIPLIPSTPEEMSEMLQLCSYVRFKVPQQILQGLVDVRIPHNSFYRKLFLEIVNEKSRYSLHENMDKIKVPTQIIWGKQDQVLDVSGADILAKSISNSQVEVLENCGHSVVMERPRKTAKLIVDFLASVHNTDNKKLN
How it was run: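 Mouse brain membranes (2 mg/mL final, in PBS) preincubated 25 min at 25 °C with test compound (10 μM final) or DMSO vehicle. Controls: JZL-184, URB597 4 μM, WWL70 10 μM, THL, MAFP 5 μM. TAMRA-FP 125 nM final added for 5 min at 25 °C. Reaction stopped with Laemmli buffer, 3 min at 25 °C then 10 min at 90 °C. Separation by 10% SDS-PAGE, fluorescence scanning, three independent experiments.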

SMILES | inhibition [1] | inhibition [2] | inhibition [3] | inhibition [4] | Activity [5] | inhibition [6] | inhibition [7]
O=C(c1cc(O)ccc1F)N1CCC(Cc2cccc(Sc3cc(C(F)(F)F)ccn3)c2)CC1 | Active | Active | Active | inactive | inactive | inactive | inactive
O=C(c1cccc(O)c1)N1CCC(Cc2cccc(Sc3cc(C(F)(F)F)ccn3)c2)CC1 | Active | Active | Active | inactive | inactive | inactive | inactive
O=C(c1cccc(O)c1)N1CCC(Cc2ccc(F)c(Sc3cc(C(F)(F)F)ccn3)c2)CC1 | Active | Active | Active | inactive | inactive | inactive | inactive
O=C(c1cc(O)ccc1F)N1CCN(Cc2cccc(Sc3cc(C(F)(F)F)ccn3)c2)CC1 | Active | Active | Active | inactive | inactive | inactive | inactive
